Experimental data from ChEMBL document CHEMBL1629596, “Antileishmanial activity of 1,3,4-thiadiazolium-2-aminide in mice infected with Leishmania amazonensis” (Antimicrob Agents Chemother, 2009).
Activity calls are given as the source filed them. The rule behind the calls is not given here.

How the values were obtained:
Mus musculus [1] = experiment: Toxicity in CBA/J mouse assessed as change in lymphocytes count at 22 mg/kg/day, sc administered 5 doses a week for 4 weeks (reference value: 75%); assay type: organism-based; parameters: route subcutaneous; settings: in vivo, 672 h
Method in brief: (§1)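 Uninfected mice dosed subcutaneously in DMSO/PBS, 5 doses/week; tail blood taken at week 4 of treatment. Total leukocytes counted in Neubauer chamber; lymphocyte, monocyte and neutrophil values given as percentages.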

Mus musculus [2] = experiment: Toxicity in CBA/J mouse assessed as change in body weight at 22 mg/kg/day, sc administered 5 doses a week for 4 weeks (reference value: 25 g); assay type: organism-based; parameters: route subcutaneous; settings: in vivo, 672 h
Mus musculus [3] = experiment: Toxicity in CBA/J mouse assessed as change in white blood cell count at 22 mg/kg/day, sc administered 5 doses a week for 4 weeks (reference value: 14 x 10^3 ul); assay type: organism-based; parameters: route subcutaneous; settings: in vivo, 672 h; method in brief: as §1
Mus musculus [4] = experiment: Toxicity in CBA/J mouse assessed as change in monocytes count at 22 mg/kg/day, sc administered 5 doses a week for 4 weeks (reference value: 5%); assay type: organism-based; parameters: route subcutaneous; settings: in vivo, 672 h; method in brief: as §1
Leishmania amazonensis [5] = experiment: Antileishmanial activity against Leishmania amazonensis infected in macrophages assessed as nitric oxide release; assay type: functional, organism-based
Mus musculus [6] = experiment: Toxicity in CBA/J mouse assessed as change in aspartate aminotransferase level at 22 mg/kg/day, sc administered 5 doses a week for 4 weeks (reference value: 51 +/- 6.8 U/ml); assay type: organism-based; parameters: route subcutaneous; settings: in vivo, 672 h
Leishmania amazonensis [7] = experiment: Antileishmanial activity against Leishmania amazonensis infected in CBA/J mouse assessed as reduction of parasite loads in spleen at 22 mg/kg/day, sc administered 4 weeks after infection 5 dose in a week for 4 weeks measured after 12 weeks; assay type: functional, organism-based
Method in brief: (§2)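 Week 12 postinfection (4 weeks after last dose): popliteal lymph nodes and spleens removed aseptically, weighed, homogenized in Schneider's medium + 10% FCS; eight 1:10 serial dilutions in triplicate, incubated at 26°C, read by inverted microscope; titer = last dilution with at least one parasite. Seven animals; subcutaneous dosing in DMSO/PBS, 5 doses/week for 4 weeks.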

Leishmania amazonensis [8] = experiment: Antileishmanial activity against Leishmania amazonensis infected in CBA/J mouse assessed as reduction of parasite loads in popliteal lymph nodes at 22 mg/kg/day, sc administered 4 weeks after infection 5 dose in a week for 4 weeks measured after 12 weeks; assay type: functional, organism-based; settings: Popliteal lymph node; method in brief: as §2
Mus musculus [9] = experiment: Toxicity in CBA/J mouse assessed as change in alanine aminotransferase level at 22 mg/kg/day, sc administered 5 doses a week for 4 weeks (reference value: 52 +/- 6.2 U/ml); assay type: organism-based; parameters: route subcutaneous; settings: in vivo, 672 h
Leishmania amazonensis [10] = experiment: Antileishmanial activity against Leishmania amazonensis infected in CBA/J mouse assessed as reduction of foot-pad thickness at 22 mg/kg/day, sc administered 4 weeks after infection 5 dose in a week for 4 weeks measured after 12 weeks; assay type: functional, organism-based
Method in brief: (§3)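 Infected footpad thickness measured as lesion size, followed to week 12 postinfection. Subcutaneous dosing in DMSO/PBS vehicle began 27 days after infection, 5 doses a week for 4 weeks; controls received vehicle alone. Groups of seven mice, mean ± SEM.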

Leishmania amazonensis [11] = experiment: Antileishmanial activity against Leishmania amazonensis infected in CBA/J mouse assessed as increase of nitric oxide production in lymph node cells at 22 mg/kg/day, sc administered 4 weeks after infection 5 dose in a week for 4 weeks measured after 12 weeks; assay type: functional, organism-based
Mus musculus [12] = experiment: Toxicity in CBA/J mouse assessed as change in neutrophils count at 22 mg/kg/day, sc administered 5 doses a week for 4 weeks (reference value: 19%); assay type: organism-based; parameters: route subcutaneous; settings: in vivo, 672 h; method in brief: as §1
Mus musculus [13] = experiment: Toxicity in CBA/J mouse assessed as change in lymphocytes count at 24 mg/kg/day, sc administered 5 doses a week for 4 weeks (reference value: 75%); assay type: organism-based; parameters: route subcutaneous; settings: in vivo, 672 h; method in brief: as §1
Mus musculus [14] = experiment: Toxicity in CBA/J mouse assessed as change in alanine aminotransferase level at 24 mg/kg/day, sc administered 5 doses a week for 4 weeks (reference value: 52 +/- 6.2 U/ml); assay type: organism-based; parameters: route subcutaneous; settings: in vivo, 672 h
Mus musculus [15] = experiment: Toxicity in CBA/J mouse assessed as change in white blood cell count at 24 mg/kg/day, sc administered 5 doses a week for 4 weeks (reference value: 14 x 10^3 ul); assay type: organism-based; parameters: route subcutaneous; settings: in vivo, 672 h; method in brief: as §1
Leishmania amazonensis [16] = experiment: Antileishmanial activity against Leishmania amazonensis infected in CBA/J mouse assessed as reduction of parasite loads in popliteal lymph nodes at 24 mg/kg/day, sc administered 4 weeks after infection 5 dose in a week for 4 weeks measured after 12 weeks; assay type: functional, organism-based; settings: Popliteal lymph node; method in brief: as §2
Mus musculus [17] = experiment: Toxicity in CBA/J mouse assessed as change in monocytes count at 24 mg/kg/day, sc administered 5 doses a week for 4 weeks (reference value: 5%); assay type: organism-based; parameters: route subcutaneous; settings: in vivo, 672 h; method in brief: as §1
Leishmania amazonensis [18] = experiment: Antileishmanial activity against Leishmania amazonensis infected in CBA/J mouse assessed as reduction of parasite loads in spleen at 24 mg/kg/day, sc administered 4 weeks after infection 5 dose in a week for 4 weeks measured after 12 weeks; assay type: functional, organism-based; method in brief: as §2
Mus musculus [19] = experiment: Toxicity in CBA/J mouse assessed as change in body weight at 24 mg/kg/day, sc administered 5 doses a week for 4 weeks (reference value: 25 g); assay type: organism-based; parameters: route subcutaneous; settings: in vivo, 672 h
Leishmania amazonensis [20] = experiment: Antileishmanial activity against Leishmania amazonensis infected in CBA/J mouse assessed as reduction of foot-pad thickness at 24 mg/kg/day, sc administered 4 weeks after infection 5 dose in a week for 4 weeks measured after 12 weeks; assay type: functional, organism-based; method in brief: as §3
Mus musculus [21] = experiment: Toxicity in CBA/J mouse assessed as change in neutrophils count at 24 mg/kg/day, sc administered 5 doses a week for 4 weeks (reference value: 19%); assay type: organism-based; parameters: route subcutaneous; settings: in vivo, 672 h; method in brief: as §1
Mus musculus [22] = experiment: Toxicity in CBA/J mouse assessed as change in aspartate aminotransferase level at 24 mg/kg/day, sc administered 5 doses a week for 4 weeks (reference value: 51 +/- 6.8 U/ml); assay type: organism-based; parameters: route subcutaneous; settings: in vivo, 672 h
Leishmania amazonensis [23] = experiment: Antileishmanial activity against Leishmania amazonensis infected in CBA/J mouse assessed as reduction of lesion size at 24 mg/kg/day, sc administered 4 weeks after infection 5 dose in a week for 4 weeks measured after 12 weeks; assay type: functional, organism-based; method in brief: as §3
Leishmania amazonensis [24] = experiment: Antileishmanial activity against Leishmania amazonensis infected in CBA/J mouse assessed as reduction of lesion size at 100 mg/kg/day, sc administered 4 weeks after infection 5 dose in a week for 4 weeks measured after 12 weeks; assay type: functional, organism-based
Method in brief: (§4)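 Sc dosing started day 27 post-infection, 5 doses/week for 4 weeks. Controls got DMSO/PBS vehicle. Footpad swelling was followed to week 12 and recorded as infected-footpad thickness. Groups were seven mice, reported as mean with standard errors.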

Leishmania amazonensis [25] = experiment: Antileishmanial activity against Leishmania amazonensis infected in CBA/J mouse assessed as reduction of parasite loads in popliteal lymph nodes at 100 mg/kg/day, sc administered 4 weeks after infection 5 dose in a week for 4 weeks measured after 12 weeks; assay type: functional, organism-based; settings: Popliteal lymph node
Method in brief: (§5)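 Mice were killed at week 12, 4 weeks after treatment ended. Popliteal lymph nodes and spleens were removed aseptically, weighed and homogenized in Schneider's medium + 10% fetal calf serum. Eight serial 1:10 dilutions were plated in triplicate and incubated at 26°C. Titer was the last dilution with ≥1 parasite by microscopy. Groups were seven mice.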

Leishmania amazonensis [26] = experiment: Antileishmanial activity against Leishmania amazonensis infected in CBA/J mouse assessed as reduction of foot-pad thickness at 100 mg/kg/day, sc administered 4 weeks after infection 5 dose in a week for 4 weeks measured after 12 weeks; assay type: functional, organism-based; method in brief: as §4
Leishmania amazonensis [27] = experiment: Antileishmanial activity against Leishmania amazonensis infected in CBA/J mouse assessed as reduction of parasite loads in spleen at 100 mg/kg/day, sc administered 4 weeks after infection 5 dose in a week for 4 weeks measured after 12 weeks; assay type: functional, organism-based; method in brief: as §5

Compound: COc1ccc(/C=C/c2sc(Nc3ccccc3)n[n+]2-c2ccccc2)cc1.[Cl-]
- Activity (Mus musculus [1]): 69%
- Activity (Mus musculus [2]): 27 g
- Activity (Mus musculus [3]): 12 ×10³ /uL
- Activity (Mus musculus [4]): 5%
- Activity (Leishmania amazonensis [5]): Active
- Activity (Mus musculus [6]): 53 U/ml
- Activity (Leishmania amazonensis [7]): Active
- Activity (Leishmania amazonensis [8]): Active
- Activity (Mus musculus [9]): 57 U/ml
- Activity (Leishmania amazonensis [10]): Active
- Activity (Leishmania amazonensis [11]): Active
- Activity (Mus musculus [12]): 25%

Compound: C(=C\c1sc(Nc2ccccc2)n[n+]1-c1ccccc1)/c1ccccc1.[Cl-]
- Activity (Mus musculus [13]): 70%
- Activity (Leishmania amazonensis [5]): Active
- Activity (Mus musculus [14]): 58 U/ml
- Activity (Mus musculus [15]): 12 ×10³ /uL
- Activity (Leishmania amazonensis [16]): Active
- Activity (Mus musculus [17]): 5%
- Activity (Leishmania amazonensis [18]): Active
- Activity (Mus musculus [19]): 26 g
- Activity (Leishmania amazonensis [20]): Active
- Activity (Mus musculus [21]): 24%
- Activity (Mus musculus [22]): 48 U/ml
- Activity (Leishmania amazonensis [23]): inactive

Compound: MEGLUMINE ANTIMONATE
- Activity (Leishmania amazonensis [24]): inactive
- Activity (Leishmania amazonensis [25]): Active
- Activity (Leishmania amazonensis [26]): Active
- Activity (Leishmania amazonensis [27]): Active
